# CTSL1 counter – blocks F. hepatica cathepsin L1 in PFM18AAP counter-screen | recombinant F. hepatica cathepsin L1, Z-Leu-Arg-MCA fluorescence | inhibition, % at 5.96 µM | hit rate 0.49% among 300,000;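 active means inhibition above the mean of all tested compounds plus 3 SD, set per screening campaign, cut at about 17% in these data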;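 further: 0% = plate median of test compound wells and 100% = 1 µM Z-Phe-Ala-diazomethylketone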
# PKA-R1A act – activates the PKA-R1A holoenzyme complex | hit rate 0.083% among 340,000 | PKA-R1A dissociation, Cy5-IP20 fluorescence polarization; scaled: DMSO 0%, 113 µM cGMP 100% | activation, % at 11.4 µM | AID 504707;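 active means percent activation above the mean of all tested compounds plus 3 SD, cut at about 19% in these data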;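 further: higher means more PKAc released from R1A so a rise in polarization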
# PKA-R2B act – activates the human PKA-R2B holoenzyme complex | activation, % at 11.4 µM | P22694+P31323 | PKA-R2B holoenzyme dissociation, Cy5-IP20 fluorescence polarization; R2B truncated from residue 108, S112A mutant; 0% DMSO only, 100% 113 µM cGMP | hit rate 0.079% among 340,000 | AID 504700;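 active means activation above a cutoff set at the mean over all compounds plus 3 SD, cut at about 18% in these data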;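 further: higher means more holoenzyme dissociation and a rise in polarization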
# UCH37 DUB inh – human UCH37 deubiquitinating enzyme inhibition | hit rate 0.33% among 330,000 | purified proteasome/UCH37, Ub-AMC cleavage fluorescence | inhibition, % (test concentration not listed) | Q9Y5K5;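 active means mean inhibition over replicate wells above about 20%, limit read from the data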;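 further: 0% = compound-free wells with enzyme and 100% = wells lacking proteasome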
# Target sequence (Q9Y5K5 whole entry, looked up): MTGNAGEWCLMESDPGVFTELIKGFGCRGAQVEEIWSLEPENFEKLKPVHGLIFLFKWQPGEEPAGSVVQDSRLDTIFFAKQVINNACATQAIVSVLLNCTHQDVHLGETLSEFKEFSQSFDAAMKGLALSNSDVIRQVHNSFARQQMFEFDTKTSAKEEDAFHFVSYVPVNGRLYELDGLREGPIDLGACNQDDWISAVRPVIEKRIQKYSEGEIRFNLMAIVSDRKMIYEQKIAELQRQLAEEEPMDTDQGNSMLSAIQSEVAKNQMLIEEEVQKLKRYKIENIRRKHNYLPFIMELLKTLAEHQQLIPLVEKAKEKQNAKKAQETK
#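 Schedule: 30 min plus 25 min, room temperature / Material: human UCH37 within purified proteasomes / Technique: AMC fluorescence intensity at 355/460 nm / Buffer or medium: pH 7.4 Tris-HCl (50 mM) with ovalbumin, ATP-MgCl2, DTT / Controls: wells without proteasome as full block, compound-free enzyme plus substrate as uninhibited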
# aDG glyco up – alpha-DG glycosylation activation. Pro5-aDG cells, alpha-DG glycosylation AlphaScreen (IIH6); 0% Pro5, 100% B10-LARGE cell signal. activation, % at 10 µM. hit rate 0.22% among 360,000;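 active means activation of at least 8% versus controls, or a plate z-score of at least 8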;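 further: Pro5 are CHO cells carrying HIG-tagged alpha-DG that lacks glycosylation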
# aDG conf – alpha-DG glycosylation activation, confirmation; hit rate 17% among 600; AID 651671; Pro5-aDG cells, IIH6 AlphaLISA; scaled to LARGE-overexpressing B10 cells as 100%; activation, % at 10 µM (by protocol); shares compounds with aDG glyco up;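 active means activation of at least 7% in one or more replicates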;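 further: cells exposed to compound for two days before detection; 0% = DMSO-treated Pro5 cells and 100% = DMSO-treated B10-LARGE cells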
# An asterisk follows results filed as active; · = no result shown. Shown are actives, neighbours in structure and some others; about 0.94% of the full set was active somewhere.
SMILES,CTSL1 counter,PKA-R1A act,PKA-R2B act,UCH37 DUB inh,aDG glyco up,aDG conf
COc1ccc(C2N=C(c3ccccc3)NO2)cc1OC (centres undefined),0,-3,4,-1,2.8*,0
CC(CC1CC(COCCC(C)C)OC1=O)=NNC(N)=S (centres undefined),·,·,·,4,·,·
Cn1c(=N)n(CC(=O)c2ccccc2)c2ccccc21,0,·,·,3,2,·
c1ccc(Oc2nc(-c3ccccn3)nc3ccccc23)cc1,-1,·,·,3,2.4*,2.8*
Cc1cccc2cc(CN(CCCN(C)C)C(=S)NCCc3ccccc3)c(=O)[nH]c12,-3,4,5,0,4.7*,1
CSc1nnc(-c2ccncc2)n1N=Cc1cn(-c2ccccc2)nc1-c1ccc(Cl)cc1,·,·,·,-1,·,·
CC(=NNc1cc(-c2ccccc2)nc(-c2ccc(Br)cc2)n1)c1cccc(N)c1,·,·,·,-28,·,·
O=C(NCc1cccnc1)NC1(c2ccccc2)CC1,-2,-2,-2,3,10*,0
O=C(COc1ccc2c3c(c(=O)oc2c1)CCCC3)NCc1cccnc1,2,-3,-4,-7,7.0*,0
O=C(CC1S/C(=N/N=Cc2ccco2)NC1=O)Nc1ccccc1 (centres undefined),·,·,·,6,·,·
Cn1cc(S(=O)(=O)Nc2ccc(F)c(Cl)c2)c(=O)n(C)c1=O,2,-10,-7,3,0,·
c1csc(Cn2nnnc2CN2CCN(c3nc4ccccc4s3)CC2)c1,4,-13,-2,0,6.0*,2.8*
c1ccc(-c2nnc(CN3CCN(C(c4ccccc4)c4ccccc4)CC3)o2)cc1,-1,-9,7,3,6.8*,0
Nc1nnc(SCC(=O)Nc2cccnc2Cl)s1,1,6,-8,-1,0,·
O=C(COC(=O)c1ccc([N+](=O)[O-])o1)NCc1ccccc1,·,-13,-14,9,0,·
CCN(CC)C(=O)NCc1c(C)cc(C)cc1C,-3,-12,-1,3,47*,-1
CCCCCOc1ccc(C(C)=NNC2=NCCN2)cc1,·,·,·,5,·,·
CC[C@@]1(c2ccccc2)C(=O)N(C(=O)OC)N1C(=O)OC,-2,-7,3,2,0,·
O=C(NN=C1CCSC1)c1cc(Br)ccc1O,·,·,·,-13,·,·
CCN1C(=O)/C(=C/C=C2/SCCN2C)SC1=S,9,-15,2,8,0,·
CC(C)(C)c1nnc(NC(=O)Nc2ccc(Cl)cc2)s1,4,5,-2,1,2.2*,0
C=CCNC(=S)NNC(=O)CCC(O)CCCCC (centres undefined),-3,-1,8,4,8.4*,2
CCN1CCN(C2=C(NS(=O)(=O)c3ccc(NC(C)=O)cc3)C(=O)c3ccccc3C2=O)CC1,15,-6,-4,12,6.7*,0
CC(=O)NNC(=O)c1cc2sccc2s1,2,7,-12,5,0,·
O=C(CSc1nc2ccccc2s1)CSc1nc2ccccc2s1,-1,-19,-1,2,6.8*,-1
SMILES,CTSL1 counter,PKA-R1A act,PKA-R2B act,UCH37 DUB inh,aDG glyco up,aDG conf
COC(=O)CN1C(=S)N(c2ccc(Cl)cc2)C(=O)C1CC(=O)Nc1ccccc1 (centres undefined),1,6,-4,0,0,·
Cc1c(O)cc2c(c1O)C(=O)CC(c1ccc(O)cc1)O2 (centres undefined),0,-7,5,2,4.7*,-1
COc1ccc(OC)c(N)c1,0,2,-2,17,0,·
Cc1csc2ncnc(NCCc3ccccn3)c12,0,-5,-10,-2,10*,2
COc1ccc(Cc2nc(-c3ccc(NC(=O)c4cccnc4)cc3)no2)cc1,4,5,4,0,7.5*,6.7*
COc1cc(N)c2ncsc2c1,·,-5,-7,0,9.7*,1
COc1ccc(C=NNC(=O)c2cc(-c3ccc4c(c3)OCO4)n[nH]2)cc1OC,·,·,·,-137,·,·
Cc1ccc(C=Nn2c(COc3ccccc3)n[nH]c2=S)s1,·,·,·,6,·,·
CC(C)(C)c1ccc(-c2cc(N)n[nH]2)cc1,2,-3,8,2,9.7*,0
Clc1cccc(Cl)c1CNCCCSc1ncccn1,0,-5,-8,1,0,·
NC(=NOC(=O)c1ccccc1[N+](=O)[O-])c1ccccn1,·,·,·,4,·,·
O=[N+]([O-])c1cc(-c2nnc(-c3ccccc3)o2)ccc1Oc1ccc(Cl)cc1,-6,13,-6,1,0,·
CC(Oc1cccc(Cl)c1)C(=O)Nc1ccc(S(=O)(=O)N(C)C2CCN(C)CC2)cc1 (centres undefined),·,6,-8,2,5.7*,5.3*
COc1ccc(CN2C(=O)c3ccccc3C(C=NOCc3ccc(C)cc3)C2=O)cc1 (centres undefined),·,·,·,-27,·,·
COc1ccc(C(=O)Nc2ccc(Cl)c(S(=O)(=O)Nc3ccccc3OC)c2)cc1,2,3,9,-1,3.7*,1
CCCC[n+]1ccn(-c2nc3ccccc3nc2[N-]S(=O)(=O)c2ccccc2)c1,2,-12,-8,-104,0,·
CCOc1ccc(C(CC)=NNC(=O)C2(C)CC2(Br)Br)cc1 (centres undefined),·,·,·,1,·,·
O=S(=O)(NCc1ccccc1)c1ccc(F)cc1Br,-1,-12,-7,-2,0,·
COc1ccc(S(=O)(=O)Nc2cccc(C(C)=O)c2)cc1Br,0,-5,4,-1,0,·
Cc1ccc(C(=O)OCc2nnc(-c3ccccc3)o2)s1,-3,-2,-7,0,0,·
COc1ccccc1NC(=O)Nc1nc(C(N)Cc2ccccc2)cs1 (centres undefined),·,·,·,·,7.4*,6.9*
CCOc1cc(/C=N/NC(=O)c2ccc(N(C)S(=O)(=O)c3ccccc3)cc2)ccc1OC,1,0,-13,·,2.4*,-2
Cc1sccc1C=NNC(=O)c1ccco1,·,·,·,14,·,·
CC(C)Cn1c(N)c(C(=O)COC(=O)c2ccc(Br)cc2)c(=O)n(C)c1=O,·,-13,-16,6,3.4*,1.2*
CC(=NNC(=O)c1c(Cl)cnn1C)c1cccc(NC(=O)COc2ccccc2)c1,·,·,·,-93,·,·
CN(CCCS(=O)(=O)[O-])c1ccc(/C=C/c2ccc3ccccc3[n+]2C)cc1,·,1,-8,3,0,·
O=C(C1CCN(c2nnc(-n3cccc3)s2)CC1)N1CCN(c2cccc(C(F)(F)F)c2)CC1,2,-4,1,2,8.0*,0
N/C(=N\OC(=O)Nc1ccccc1)c1ncc([N+](=O)[O-])s1,4,-7,0,·,2.8*,3.3*
Cc1ccc(C)c(NC(=O)CSc2nc3ccccc3nc2N2CCOCC2)c1,-3,-12,-3,-15,0,·
Cc1cccc(N2CCN(C(=O)CSCc3c(C)noc3C)CC2)c1C,2,-4,3,2,6.8*,2

# Bioassay records as filed in PubChem.
